Here are results for 4 compounds from ChEMBL document CHEMBL2434878, “Synthesis and antimycobacterial activity of analogues of the bioactive natural products sampangine and cleistopholine” (Eur J Med Chem, 2013).

Values after ≈ are worked out from the molar mass of the structure shown. Bounds are passed on as bounds.

The nature of data set [1]: Genotoxicity in human HepG2/C3A cells assessed as genomic DNA fragmentation at 1 to 3 uM after 24 hrs by comet assay. It counts as toxicity, cell-based. Put shortly: (§1)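 Alkaline comet assay: C3A cells at 100,000/well recovered overnight, then 24 h at 37 °C, 5% CO2 with serial dilutions from DMSO stock in DMEM + 10% FCS. Cells embedded in low-melting agarose, lysed 1 h, electrophoresed 20 min at 300 mA, neutralized, gel red stained. Tail DNA as % of head + tail DNA by fluorescence microscopy; Mann–Whitney test.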

The test system of data set [2] is Mycobacterium avium subsp. paratuberculosis. Briefly: Antimicrobial activity against Mycobacterium avium subsp. paratuberculosis ATCC 15769 expressing luciferase reporter gene assessed as growth inhibition after 6 days by luminometry. It counts as functional. Conditions: ATCC 15769, 144 h.
The test system of another data set is Mycobacterium ulcerans. Briefly: Antimicrobial activity against Mycobacterium ulcerans 1615 expressing luciferase reporter gene assessed as growth inhibition after 6 days by luminometry. It counts as functional. The note with it: Mycobacterium ulcerans, 1615, 144 h. Put shortly:
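Luminescent M. ulcerans 1615 carrying pSMT1 luciferase plasmid, grown at 32 °C in 7H9 with 10% OADC and 0.2% glycerol. Serial dilutions from 10 mM DMSO stocks in 7H9 + 10% FCS; bacteria dosed at 50,000 RLU/ml, triplicate wells. After 6 days, light read over 10 s following 1% n-decanal in ethanol. GI50 taken at 50% growth reduction versus untreated culture.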

Data set [3] deals with Mycobacterium tuberculosis. In words: Antimicrobial activity against Mycobacterium tuberculosis H37Rv ATCC 27294 expressing luciferase reporter gene assessed as reduction in bacterial count after 6 days by luminometry. It counts as functional. The note with it: H37Rv ATCC 27294, 144 h. Put shortly:
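MIC by serial dilution in the 6-day luminescent H37Rv assay (7H9-10% FCS, 50,000 RLU/ml inoculum, triplicate wells, n-decanal read-out). MIC is the concentration giving at least one log10 reduction in signal versus the untreated control.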

A short description of data set [4]: Therapeutic index, ratio of IC50 for human HepG2/C3A cells to GI50 for Mycobacterium tuberculosis H37Rv ATCC 27294. The data set is classed as cell-based. The note with it: read-out: TI. Put shortly:
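TI is NI50/GI50. NI50 came from a neutral red uptake assay in C3A hepatocytes (40,000 cells/well, 24 h exposure at 37 °C, 3 h dye, OD 530 nm with 620 nm reference): the concentration reducing dye uptake by 50%. GI50 came from the 6-day luminescent H37Rv assay.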

Data set [5] deals with Mycobacterium tuberculosis. Briefly: Antimicrobial activity against Mycobacterium tuberculosis H37Rv ATCC 27294 expressing luciferase reporter gene assessed as growth inhibition after 6 days by luminometry. It counts as functional. The note with it: H37Rv ATCC 27294, 144 h. The procedure, abridged:
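Luminescent H37Rv (pSMT1, V. harveyi luciferase) was declumped by filtration, adjusted to 50,000 RLU/ml in 7H9-10% FCS, and exposed to serial compound dilutions in triplicate for 6 days at 37 °C. Light was read for 10 s after adding 1% n-decanal. GI50 is the concentration giving 50% growth reduction versus untreated culture.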

The test system of data set [6] is Mycobacterium tuberculosis. In words: Antimicrobial activity against Mycobacterium tuberculosis H37Rv ATCC 27294 expressing luciferase reporter gene assessed as growth inhibition at 1 uM after 6 days by luminometry relative to control. It counts as functional. Conditions: H37Rv ATCC 27294, 144 h, read-out: GI. The procedure, abridged: (§2)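 Single-concentration screen of the luminescent H37Rv reporter strain in 7H9-10% FCS, inoculated at 50,000 RLU/ml, 6 days at 37 °C. Luminescence was read after n-decanal addition. Percent inhibition is versus the untreated culture, as the mean of triplicate cultures.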

The subject of data set [7] is Mycobacterium tuberculosis. In words: Antimicrobial activity against Mycobacterium tuberculosis H37Rv ATCC 27294 expressing luciferase reporter gene assessed as growth inhibition at 0.1 uM after 6 days by luminometry relative to control. The data set is classed as functional. Conditions: H37Rv ATCC 27294, 144 h, read-out: GI. The procedure, abridged:
as §2

A short description of data set [8]: Antimicrobial activity against Mycobacterium avium subsp. avium ATCC 19698 expressing luciferase reporter gene assessed as growth inhibition after 6 days by luminometry. The data set is classed as functional. The note with it: ATCC 19698, 144 h.
Data set [9] has as its system Mycobacterium tuberculosis. In words: Antimicrobial activity against Mycobacterium tuberculosis H37Rv ATCC 27294 expressing luciferase reporter gene infected in mouse J774 macrophages assessed as intracellular growth inhibition at 1 uM after 4 days by luminometry relative to untreated control. It counts as functional. Conditions: H37Rv ATCC 27294, J774, 96 h, read-out: GI. Put shortly:
(§3)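 J774.A1 murine macrophages were seeded at 40,000 cells/well, recovered overnight and infected with luminescent H37Rv. From 24 h post-infection, cells were treated for 4 days in DMEM with penicillin and fungizone, without gentamicin. Growth was read by luminescence after 1% n-decanal and expressed as percent inhibition versus untreated, in triplicate. Macrophage viability was checked by trypan blue.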

The test system of data set [10] is Mycobacterium tuberculosis. Briefly: Antimicrobial activity against Mycobacterium tuberculosis H37Rv ATCC 27294 expressing luciferase reporter gene infected in mouse J774 macrophages assessed as intracellular growth inhibition at 0.5 uM after 4 days by luminometry relative to untreated control. Conditions: H37Rv ATCC 27294, J774, 96 h, read-out: GI. The data set is classed as functional. The procedure, abridged: as §3

A short description of data set [11]: Cytotoxicity against human HepG2/C3A cells after 24 hrs by neutral red dye uptake assay. It counts as cell-based.
For data set [12], the system named is Mycobacterium tuberculosis. In words: Antimicrobial activity against Mycobacterium tuberculosis H37Rv ATCC 27294 expressing luciferase reporter gene infected in mouse J774 macrophages assessed as intracellular growth inhibition at 2 uM after 4 days by luminometry relative to untreated control. It counts as functional. The note with it: H37Rv ATCC 27294, J774, 96 h, read-out: GI. The procedure, abridged: as §3

The subject of data set [13] is Mycobacterium tuberculosis. In words: Antimicrobial activity against Mycobacterium tuberculosis H37Rv ATCC 27294 expressing luciferase reporter gene assessed as growth inhibition at 10 uM after 6 days by luminometry relative to control. The data set is classed as functional. The note with it: H37Rv ATCC 27294, 144 h, read-out: GI. The procedure, abridged: as §2

The nature of data set [14]: Genotoxicity in human HepG2/C3A cells assessed as genomic DNA fragmentation at 10 uM after 24 hrs by comet assay. It counts as toxicity, cell-based. The procedure, abridged: as §1
For a further data set, the system named is Mycolicibacterium aurum. In words: Antimicrobial activity against Mycobacterium aurum A+. The data set is classed as functional.

For the compound `COc1ccc(-c2cc(O)c3c(c2)C(=O)c2ccccc2C3=O)cc1`, the values for the Activity entry in data set [1] and in [14] were “Non-toxic” and “Toxic”, respectively. Besides, the concentration for 50% growth inhibition (GI50) stood at 3.52 µM in [2], 7.55 µM in the data set with Mycobacterium ulcerans, 0.45 µM in data set [5] and 3.01 µM in data set [8]. In data set [3], the MIC90 is 0.92 µM (≈ 0.304 µg/mL). In addition, the selectivity ratio in data set [4] is 4.2. In addition, the inhibition of growth at 1 µM in data set [6] was 92%; in data set [9], 27.6%. For the same compound, the inhibition of growth at 0.1 µM in [7] came to 35%. Besides, the inhibition of growth at 0.5 µM in data set [10] was determined as 21.6%. In data set [11], the IC50 amounted to 1.87 µM. In data set [12], the inhibition of growth at 2 µM is 42.3%. Further, the inhibition of growth at 10 µM in data set [13] came out at 100%.

Consider `COc1ccc(-c2cc3c(c(/C=C/N(C)C)n2)C(=O)c2ccccc2C3=O)cc1`, for which the Activity entry in data set [1] and in data set [14] was “Non-toxic” throughout. The GI50 in data set [2] is 3.06 µM; with Mycobacterium ulcerans, 7.65 µM; in [5] it was 0.36 µM; in data set [8], 2.98 µM. The MIC90 in [3] was 0.88 µM (≈ 0.338 µg/mL). The selectivity ratio in [4] amounted to 92.5. The inhibition of growth at 1 µM is 100% in data set [6] and 26.3% in data set [9]. Besides, in data set [7], the inhibition of growth at 0.1 µM was 42%. Also, in data set [10], the inhibition of growth at 0.5 µM is 9.3%. This compound displayed a concentration for half-maximal inhibition (IC50) in data set [11] of 33.3 µM. The inhibition of growth at 2 µM in data set [12] was found to be 47.1%. Also, the inhibition of growth at 10 µM in data set [13] came out at 100%.

On to `COc1ccc(-c2cc3c4c(nccc4n2)-c2ccccc2C3=O)cc1`, for which the results for the Activity entry in data set [1] and in data set [14] were “Non-toxic” and “Toxic”, respectively. The GI50 is 2.54 µM in data set [2], 8.56 µM in the data set on Mycobacterium ulcerans, 0.37 µM in data set [5] and 3.56 µM in data set [8]. Moreover, in data set [3], the MIC90 stood at 0.92 µM (≈ 0.311 µg/mL). Further, the selectivity ratio in [4] was greater than 135. The inhibition of growth at 1 µM was 99% in data set [6] and 38.5% in [9]. Further, the inhibition of growth at 0.1 µM in data set [7] came out at 81%. Moreover, the inhibition of growth at 0.5 µM in data set [10] stood at 10%. The compound also had an IC50 in data set [11] greater than 50 µM. Moreover, the inhibition of growth at 2 µM in data set [12] was found to be 51.5%. For the same compound, the inhibition of growth at 10 µM in data set [13] was 100%.

Take `O=C1c2cccnc2-c2nccc3c2c1nc1ccccc13` [ASCIDIDEMIN]: in the data set with Mycolicibacterium aurum, the MIC came to 0.25 µg/mL (≈ 0.882 µM).
